In data set [1] the target is T1, bovine lung sGC (Bos taurus, UniProt P16068+P19687).
T1 sequence (P19687 1-691): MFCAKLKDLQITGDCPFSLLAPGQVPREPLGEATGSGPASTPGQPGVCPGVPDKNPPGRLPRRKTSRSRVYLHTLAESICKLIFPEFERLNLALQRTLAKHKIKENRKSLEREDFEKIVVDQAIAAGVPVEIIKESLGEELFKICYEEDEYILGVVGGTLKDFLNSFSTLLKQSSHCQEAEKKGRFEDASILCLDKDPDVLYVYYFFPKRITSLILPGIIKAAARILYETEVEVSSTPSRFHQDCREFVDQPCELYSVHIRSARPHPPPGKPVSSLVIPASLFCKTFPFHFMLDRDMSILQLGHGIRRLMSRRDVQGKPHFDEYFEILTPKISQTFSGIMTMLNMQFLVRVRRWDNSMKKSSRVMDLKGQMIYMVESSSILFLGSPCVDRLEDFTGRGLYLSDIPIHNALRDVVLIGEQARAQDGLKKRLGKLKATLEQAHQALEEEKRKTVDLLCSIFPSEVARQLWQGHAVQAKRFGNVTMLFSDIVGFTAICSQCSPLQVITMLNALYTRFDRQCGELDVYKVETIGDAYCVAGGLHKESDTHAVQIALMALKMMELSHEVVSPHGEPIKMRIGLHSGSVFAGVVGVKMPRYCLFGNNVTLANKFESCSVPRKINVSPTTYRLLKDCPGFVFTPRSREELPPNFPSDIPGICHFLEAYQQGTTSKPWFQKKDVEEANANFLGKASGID
T1 sequence (P16068 1-619): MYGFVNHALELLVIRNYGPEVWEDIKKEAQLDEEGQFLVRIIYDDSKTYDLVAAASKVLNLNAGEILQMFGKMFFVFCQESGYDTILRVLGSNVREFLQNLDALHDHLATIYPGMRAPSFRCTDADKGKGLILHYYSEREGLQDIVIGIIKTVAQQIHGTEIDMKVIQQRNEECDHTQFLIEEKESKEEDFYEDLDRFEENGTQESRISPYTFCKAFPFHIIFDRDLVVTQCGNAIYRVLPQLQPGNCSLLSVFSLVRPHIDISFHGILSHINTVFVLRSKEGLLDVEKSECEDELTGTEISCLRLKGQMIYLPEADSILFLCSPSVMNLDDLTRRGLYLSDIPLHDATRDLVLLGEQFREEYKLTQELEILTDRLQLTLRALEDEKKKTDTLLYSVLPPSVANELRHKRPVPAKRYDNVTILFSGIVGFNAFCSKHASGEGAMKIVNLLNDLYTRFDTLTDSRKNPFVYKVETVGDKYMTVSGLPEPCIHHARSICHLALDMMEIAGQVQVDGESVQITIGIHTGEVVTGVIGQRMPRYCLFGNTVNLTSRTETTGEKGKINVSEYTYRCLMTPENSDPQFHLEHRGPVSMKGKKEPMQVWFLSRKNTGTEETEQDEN
The data set is described as follows: NO. The data set is classed as biochemical. Put shortly: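 Screening and kinetics used bovine lung sGC diluted 17-fold in 50mM Tris pH 7.5, 5mM MgCl2, 2mM BME, 20% sucrose, 0.5mg/ml BSA. 1nM enzyme was preincubated with inhibitor 10 min at 37°C in 50mM Tris pH 7.5, 2mM BME, 5mM MgCl2. DMSO-matched controls (1–2.5%). GTP plus 100μM SNAP started a 10 min, 37°C reaction, stopped by 10 min boiling. cGMP measured by ELISA; 3 independent experiments.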

The target of data set [2] is T1, bovine lung sGC. The data set is described as follows: BAY 58-2667 activated sGC activity assay. It counts as biochemical. The note with it: 100μM inhibitor, 600μM GTP. In a few lines: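 Bovine lung sGC, diluted 17-fold in 50mM Tris pH 7.5, 5mM MgCl2, 2mM BME, 20% sucrose, 0.5mg/ml BSA, used at 1nM. Preincubated 10 min at 37°C with varying BAY 58-2667 and inhibitor in 5mM MgCl2. 0.5% DMSO served as control. GTP added to start. Stopped by boiling; cGMP measured by ELISA. Triplicate, 3 independent experiments; SEM.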

The target in data set [3] is T1, bovine lung sGC. Description: BAY 41-2272 stimulated sGC activity assay. It counts as biochemical. The conditions noted are these: 100μM inhibitor, range of BAY 41-2272, presence and absence of 1μM SNAP, 500μM GTP.
Data set [4] concerns the target T2, sGC catalytic domain (Homo sapiens, UniProt Q02108+Q02153).
T2 sequence (Q02108 481-608 limits assumed): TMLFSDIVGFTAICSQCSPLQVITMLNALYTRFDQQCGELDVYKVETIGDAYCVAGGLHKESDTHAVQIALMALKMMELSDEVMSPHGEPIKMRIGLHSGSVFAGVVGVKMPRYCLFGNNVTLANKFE
T2 sequence (Q02153 421-554 limits assumed): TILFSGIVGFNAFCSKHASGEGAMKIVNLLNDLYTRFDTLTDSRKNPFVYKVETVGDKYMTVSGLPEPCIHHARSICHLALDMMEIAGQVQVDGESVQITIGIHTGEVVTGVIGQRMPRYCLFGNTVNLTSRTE
Description: Purified sGC catalytic domain activity assay. It counts as biochemical. The conditions noted are these: 1μM catalytic domain, 3 GTP concentrations, inhibitor 0–600μM. In a few lines:
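Heterodimeric α1/β1 catalytic domain was co-purified from mixed cell pellets by His-tag Ni-NTA (30–300mM imidazole elution steps). The tag was removed with TEV, and the protein gel-filtered in 50mM HEPES pH 7, 150mM NaCl and stored at −80°C. Inhibitor was preincubated with domain 10 min at 37°C with Mg2+. GTP started the reaction, stopped by boiling after 10 min. cGMP measured by ELISA; triplicate; SEM.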

The target of data set [5] is SHV-1 β-lactamase (Klebsiella pneumoniae, UniProt P0AD64). The data set is described as follows: Promiscuous inhibition test with SHV-1 β-lactamase. It counts as biochemical. The note with it: Fig S1.
Chain of SHV-1 β-lactamase (P0AD64 22-286): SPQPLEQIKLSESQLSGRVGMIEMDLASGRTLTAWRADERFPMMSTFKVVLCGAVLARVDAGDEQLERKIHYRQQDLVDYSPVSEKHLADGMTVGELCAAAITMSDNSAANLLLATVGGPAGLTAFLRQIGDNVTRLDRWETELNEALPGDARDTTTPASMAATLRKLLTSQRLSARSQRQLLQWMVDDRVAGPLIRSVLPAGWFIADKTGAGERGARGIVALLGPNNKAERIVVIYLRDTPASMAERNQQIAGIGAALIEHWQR
Data set [6] in a line: Compound aggregation by dynamic light scattering. It counts as physicochemical. The conditions noted are these: DYNAPRO, Fig S2.
In data set [7] the target is T3, full length sGC (Bos taurus, UniProt P16068+P19687).
T3 sequence (P19687 1-691): T1 sequence (P19687 1-691)
T3 sequence (P16068 1-619): T1 sequence (P16068 1-619)
The data set is described as follows: Size exclusion chromatography for sGC aggregation. The note with it: 200μM compound, data not shown. (Size exclusion chromatography separates by hydrodynamic size, large species first.)

SMILES strings stand for the structures.

On to `Nc1nc(=O)[nH]nc1Nc1ccc(O)cc1` [Compound 1], for which, in data set [1] (1nM sGC, 25μM GTP, 100μM SNAP, 10μM inhibitor), the “inhibition of NO stimulated sGC activity, initial screen” value is recorded as “substantial inhibition”. In addition, in data set [1] (global fit of steady state inhibition data, 100μM SNAP), the “α-value (mixed inhibition model)” value stood at 3.6. Also, in data set [1] (judged from α-value of mixed model fit), the inhibition mechanism result is “mostly non-competitive”. Also, the “inhibition of BAY 58-2667 activated sGC” value in data set [2] is on record as 96%. For the same compound, the “inhibition of BAY 41-2272 stimulated sGC” value in data set [3] is on record as “inhibited”. In data set [4], the “inhibition of the purified catalytic domain (in words)” value was “did not observe significant inhibition”. Further, in data set [5], the “inhibition of SHV-1 β-lactamase” value is reported as “did not inhibit”. Also, in data set [6], the “aggregate formation (dynamic light scattering)” value is “do not form detectably large aggregates”. Further, the “sGC aggregation caused by compound (size exclusion chromatography)” value in data set [7] is listed as “did not cause sGC aggregation”.

These data come from paper PMC5077689 (FEBS letters, 2016).
